Assay results: ChEMBL document CHEMBL1139395 (J Med Chem, 2008)
≈ marks a conversion by molar mass, not a printed value.

Key:
Staphylococcus aureus [1] = test: Antibacterial activity against Staphylococcus aureus ATCC 29213-infected Sprague-Dawley rat assessed as reduction in bacterial density in thigh tissue at 50 mg/kg, iv administered 2 hrs after bacterial challenge measured at 8 hrs postinfection; type: functional
In short: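 Neutropenic male Sprague-Dawley rats (175-200 g); cyclophosphamide ip 150 mg/kg at day -4 and 50 mg/kg at day -1. Infection was 0.2 mL of 1 × 10⁷ CFU/mL S. aureus ATCC 29213 in saline, im into the thigh. Single iv tail-vein bolus at 2 h postinfection, D5W vehicle. Thighs homogenized for CFU 6 h post-dose; 0 h controls taken at 2 h. Mean log₁₀ CFU ± SEM; one-way ANOVA with Dunnett's test.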

Streptococcus pneumoniae [2] = test: Antibacterial activity against Streptococcus pneumoniae ATCC 6303-infeceted Sprague-Dawley rat assessed as reduction in lung bacterial density at 25 mg/kg, po administered twice at 18 and 26 hrs after bacterial challenge measured at 72 hrs postinfection; type: functional
In short: (§1)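 Male Sprague-Dawley rats (185-224 g), anesthetized, infected intratracheally with 0.2 mL (0.9 × 10⁷ CFU) S. pneumoniae ATCC 6303 serotype 3 grown overnight in enriched broth. Oral dosing in D5W at 18 and 26 h postinfection, 10 per group. Lungs homogenized for CFU at 72 h; mean log₁₀ CFU ± SEM against vehicle controls.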

Streptococcus pneumoniae [3] = test: Antibacterial activity against Streptococcus pneumoniae ATCC 10015; type: functional
[4] = Inhibition of Escherichia coli topoisomerase 4
Staphylococcus aureus [5] = test: Antibacterial activity against Staphylococcus aureus ATCC 29213 in presence of human serum; type: functional
In short: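 Broth microdilution MIC per CLSI methods (modified), with human serum added to the liquid medium at a final 50% for S. aureus ATCC 29213.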

[6] = Bioavailability in Sprague-Dawley rat; type: ADME, organism-based; details: in vivo
[7] = Volume of distribution at steady state in Sprague-Dawley rat; type: ADME, organism-based; details: in vivo, read-out: Vdss
[8] = Inhibition of Escherichia coli DNA gyrase
Staphylococcus aureus [9] = test: Antibacterial activity against Staphylococcus aureus ATCC 29213 in absence of human serum; type: functional
Haemophilus influenzae = test: Antibacterial activity against Haemophilus influenzae ATCC 51907; type: functional
[10] = Half life in Sprague-Dawley rat; type: ADME, organism-based; details: in vivo
[11] = Clearance in Sprague-Dawley rat; type: ADME, organism-based; details: in vivo
Streptococcus pneumoniae [12] = test: Antibacterial activity against Streptococcus pneumoniae ATCC 6303; type: functional
Streptococcus pneumoniae [13] = test: Antibacterial activity against Streptococcus pneumoniae ATCC 6303-infeceted Sprague-Dawley rat assessed as reduction in lung bacterial density at 50 mg/kg, po administered twice at 18 and 26 hrs after bacterial challenge measured at 72 hrs postinfection; type: functional; in short: as §1
DNA gyrase = DNA gyrase (Staphylococcus aureus, UniProt P0A0K8+P20831); test: Inhibition of Staphylococcus aureus DNA gyrase; type: protein-complex assay
DNA gyrase, sequence (P0A0K8 whole entry): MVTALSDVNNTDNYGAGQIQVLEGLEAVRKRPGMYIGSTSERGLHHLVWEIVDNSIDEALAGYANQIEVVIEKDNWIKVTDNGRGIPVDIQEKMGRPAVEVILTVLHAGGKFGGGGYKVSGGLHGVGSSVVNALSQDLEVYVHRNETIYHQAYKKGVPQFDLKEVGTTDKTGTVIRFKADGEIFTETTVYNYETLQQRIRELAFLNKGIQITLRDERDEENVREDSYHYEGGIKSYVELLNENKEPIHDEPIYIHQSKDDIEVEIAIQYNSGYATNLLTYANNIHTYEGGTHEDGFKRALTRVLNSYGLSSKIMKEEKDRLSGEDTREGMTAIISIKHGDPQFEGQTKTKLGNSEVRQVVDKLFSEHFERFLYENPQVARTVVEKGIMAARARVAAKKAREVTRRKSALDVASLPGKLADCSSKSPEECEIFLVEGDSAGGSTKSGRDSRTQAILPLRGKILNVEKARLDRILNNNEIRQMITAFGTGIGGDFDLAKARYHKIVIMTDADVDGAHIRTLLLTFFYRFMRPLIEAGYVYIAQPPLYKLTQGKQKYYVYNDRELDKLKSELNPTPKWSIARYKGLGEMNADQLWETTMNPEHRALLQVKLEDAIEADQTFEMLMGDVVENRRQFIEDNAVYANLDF
DNA gyrase, sequence (P20831 whole entry): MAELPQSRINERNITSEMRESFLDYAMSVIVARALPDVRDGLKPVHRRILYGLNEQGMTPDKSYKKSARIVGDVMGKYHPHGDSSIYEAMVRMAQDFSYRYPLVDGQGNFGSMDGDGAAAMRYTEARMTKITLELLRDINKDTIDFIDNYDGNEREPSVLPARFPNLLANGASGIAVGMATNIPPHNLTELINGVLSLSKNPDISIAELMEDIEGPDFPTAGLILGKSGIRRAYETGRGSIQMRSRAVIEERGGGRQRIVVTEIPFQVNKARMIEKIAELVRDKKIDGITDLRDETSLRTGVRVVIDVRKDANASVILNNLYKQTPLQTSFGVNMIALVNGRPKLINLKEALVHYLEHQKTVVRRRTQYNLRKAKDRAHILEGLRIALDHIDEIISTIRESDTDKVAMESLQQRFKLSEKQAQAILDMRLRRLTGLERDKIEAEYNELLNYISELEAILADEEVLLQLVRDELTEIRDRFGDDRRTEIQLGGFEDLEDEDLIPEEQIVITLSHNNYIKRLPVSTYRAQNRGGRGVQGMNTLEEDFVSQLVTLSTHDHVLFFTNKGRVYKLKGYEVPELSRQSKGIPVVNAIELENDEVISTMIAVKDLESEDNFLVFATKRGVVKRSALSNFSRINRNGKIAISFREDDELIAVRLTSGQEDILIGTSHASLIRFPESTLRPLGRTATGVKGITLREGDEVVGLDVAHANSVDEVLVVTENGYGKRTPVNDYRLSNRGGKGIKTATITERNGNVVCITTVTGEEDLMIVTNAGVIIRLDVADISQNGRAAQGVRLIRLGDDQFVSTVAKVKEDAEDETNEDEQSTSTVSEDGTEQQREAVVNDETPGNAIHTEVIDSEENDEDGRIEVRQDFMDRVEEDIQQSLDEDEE

SMILES	log10cfu (Staphylococcus aureus [1])	log10cfu (Streptococcus pneumoniae [2])	MIC (Streptococcus pneumoniae [3])	Ki [4]	MIC (Staphylococcus aureus [5])	bioavailability [6]	Vd [7]	Ki [8]	MIC (Staphylococcus aureus [9])	MIC (Haemophilus influenzae)	half-life [10]	clearance [11]	MIC (Streptococcus pneumoniae [12])	log10cfu (Streptococcus pneumoniae [13])	Ki (DNA gyrase)
CCNC(=O)Nc1nc2cc(-c3cccnc3)cc(-c3ncccc3F)c2[nH]1	1.5	4.8	0.004 µg/mL (≈ 0.0106 µM)	23 nM	0.5 µg/mL	88.4%	1.6 L/kg	< 4 nM	0.031 µg/mL (≈ 0.0824 µM)	1 µg/mL (≈ 2.66 µM)	42 min	14.4 mL/min/kg	0.008 µg/mL (≈ 0.0213 µM)	5.6	14 nM
CCNC(=O)Nc1nc2cc(-c3cnc(OC)nc3)c(OC)cc2[nH]1			0.125 µg/mL (≈ 0.365 µM)	680 nM	8 µg/mL			15 nM	2 µg/mL (≈ 5.84 µM)	4 µg/mL (≈ 11.7 µM)					44 nM
CCOC(=O)Nc1nc2cc(/C=C/c3ccc(O)cc3)ccc2[nH]1			> 16 µg/mL	> 60000 nM	> 16 µg/mL			20000 nM	> 16 µg/mL	> 16 µg/mL					2000 nM
CCNC(=O)Nc1nc2cc(-n3cnc(C(=O)NC4CC4)c3)c(F)cc2[nH]1			0.063 µg/mL (≈ 0.17 µM)	78 nM	8 µg/mL			< 4 nM	4 µg/mL (≈ 10.8 µM)	4 µg/mL (≈ 10.8 µM)					10 nM
CCNC(=O)Nc1nc2cc(-c3cccnc3)c(F)cc2[nH]1			0.25 µg/mL (≈ 0.835 µM)	680 nM	16 µg/mL			33 nM	1 µg/mL (≈ 3.34 µM)	16 µg/mL (≈ 53.5 µM)					38 nM
CCNC(=O)Nc1nc2cc(-c3cccnc3)c(C)cc2[nH]1			0.5 µg/mL (≈ 1.69 µM)	1400 nM	> 16 µg/mL			61 nM	16 µg/mL (≈ 54.2 µM)	16 µg/mL (≈ 54.2 µM)					85 nM
CCNC(=O)Nc1nc2cc(-c3cccnc3)ccc2[nH]1			2 µg/mL (≈ 7.11 µM)	2300 nM	> 16 µg/mL			81 nM	16 µg/mL (≈ 56.9 µM)	16 µg/mL (≈ 56.9 µM)					130 nM
CCNC(=O)Nc1nc2cc(-c3ccccc3)ccc2[nH]1			> 16 µg/mL	9500 nM	> 16 µg/mL			400 nM	> 16 µg/mL	> 16 µg/mL					470 nM
CCNC(=O)Nc1nc2cc(-c3cccnc3)c(OC)cc2[nH]1			2 µg/mL (≈ 6.42 µM)	3500 nM	> 16 µg/mL			130 nM	16 µg/mL (≈ 51.4 µM)	> 16 µg/mL					190 nM
CCNC(=O)Nc1nc2cc(-c3cccnc3)c(N3CCCCC3)cc2[nH]1			2 µg/mL (≈ 5.49 µM)	3300 nM	> 16 µg/mL			120 nM	16 µg/mL (≈ 43.9 µM)	> 16 µg/mL					81 nM
CCNC(=O)Nc1nc2cc(-c3cncnc3)cc(-n3cccn3)c2[nH]1			< 0.008 µg/mL	58 nM	0.25 µg/mL			< 4 nM	0.031 µg/mL (≈ 0.089 µM)	0.25 µg/mL (≈ 0.718 µM)					16 nM
CCNC(=O)Nc1nc2cc(-n3cnc(C(=O)NC4CC4)c3)cc(-n3cccn3)c2[nH]1			0.003 µg/mL (≈ 0.00715 µM)	12 nM	4 µg/mL			< 4 nM	0.5 µg/mL (≈ 1.19 µM)	0.25 µg/mL (≈ 0.596 µM)					10 nM
CCNC(=O)Nc1nc2cc(-c3cccnc3)cc(-c3ccccn3)c2[nH]1			0.004 µg/mL (≈ 0.0112 µM)	14 nM	2 µg/mL			< 4 nM	0.031 µg/mL (≈ 0.0865 µM)	2 µg/mL (≈ 5.58 µM)					7 nM
CCNC(=O)Nc1nc2cc(-c3cccnc3)cc(-c3cccnc3)c2[nH]1			0.5 µg/mL (≈ 1.4 µM)	1300 nM	16 µg/mL			6 nM	4 µg/mL (≈ 11.2 µM)	> 16 µg/mL					17 nM
CCNC(=O)Nc1nc2cc(-c3cccnc3)cc(OCc3ccccc3)c2[nH]1			1 µg/mL (≈ 2.58 µM)	390 nM	> 16 µg/mL			18 nM	2 µg/mL (≈ 5.16 µM)	> 16 µg/mL					35 nM
CCNC(=O)Nc1nc2cc(-c3cccnc3)cc(C(=O)OC)c2[nH]1			0.016 µg/mL (≈ 0.0471 µM)	35 nM	0.5 µg/mL			< 4 nM	0.063 µg/mL (≈ 0.186 µM)	0.5 µg/mL (≈ 1.47 µM)					8 nM
CCNC(=O)Nc1nc2cc(-c3cccnc3)cc(-n3cccn3)c2[nH]1			0.008 µg/mL (≈ 0.023 µM)	46 nM	4 µg/mL			< 4 nM	0.063 µg/mL (≈ 0.181 µM)	1 µg/mL (≈ 2.88 µM)					15 nM
CCNC(=O)Nc1nc2cc(-c3ccn(C)c(=O)c3)cc(-c3ncccc3F)c2[nH]1			< 0.008 µg/mL	11 nM	0.032 µg/mL			< 4 nM	0.016 µg/mL (≈ 0.0394 µM)	0.125 µg/mL (≈ 0.308 µM)					23 nM
CCNC(=O)Nc1nc2cc(-c3cncnc3)ccc2[nH]1			0.5 µg/mL (≈ 1.77 µM)	1100 nM	4 µg/mL			20 nM	4 µg/mL (≈ 14.2 µM)	2 µg/mL (≈ 7.08 µM)					49 nM
CCNC(=O)Nc1nc2cc(-n3cnc(C(=O)NC4CC4)c3)cc(-c3ccccn3)c2[nH]1			0.002 µg/mL (≈ 0.00465 µM)	7 nM	0.25 µg/mL			< 4 nM	0.063 µg/mL (≈ 0.146 µM)	0.125 µg/mL (≈ 0.29 µM)					12 nM
CCNC(=O)Nc1nc2cc(-c3cccnc3)cc(C(=O)NC)c2[nH]1			0.063 µg/mL (≈ 0.186 µM)	150 nM	> 16 µg/mL			5 nM	16 µg/mL (≈ 47.3 µM)	16 µg/mL (≈ 47.3 µM)					26 nM
CC(=O)NC[C@H]1CN(c2ccc(N3CCOCC3)c(F)c2)C(=O)O1 [LINEZOLID]		2.5											0.4 µg/mL (≈ 1.19 µM)	5.9	
CO[C@@H]1[C@@H](OC(N)=O)[C@@H](O)[C@H](Oc2ccc3c(O)c(NC(=O)c4ccc(O)c(CC=C(C)C)c4)c(=O)oc3c2C)OC1(C)C [NOVOBIOCIN]			2 µg/mL (≈ 3.26 µM)		> 16 µg/mL				0.125 µg/mL (≈ 0.204 µM)	0.063 µg/mL (≈ 0.103 µM)					
